Measured values gathered from unrelated publications.
Lines come from different studies, so protocols differ.
Target: Mitogen-activated protein kinase kinase kinase 14 (MAP3K14, Homo sapiens, UniProt Q99558)

| Structure (SMILES) | read-out | method | concentration | remaining binding |
| --- | --- | --- | --- | --- |
| COc1ncc2cc3ccccc3nc2c1C#N | cell-free assay | competition with immobilised ligand | 5 µM | 76% |
| c1ccc(N2CCN(Cc3nc4ccccc4[nH]3)CC2)nc1 | binding | competition with immobilised ligand | 1 µM | 94% |
| O=C(c1ccc(Nc2nccc(-c3cc4ccccc4s3)n2)cc1)N1CCC(N2CCCC2)CC1 | binding | competition with immobilised ligand | 1 µM | 59% |
| CN(C)c1ncc(F)c(-c2cnn3ncccc23)n1 | binding | competition with immobilised ligand | 1 µM | 75% |
| FC(F)(F)Oc1cccc(-c2cnc3ccc(-c4ccncc4)nn23)c1 | cell-free assay | competition with immobilised ligand | 5 µM | 37% |
| O=C(NCC1CCOCC1)c1n[nH]cc1NC(=O)c1c(F)cccc1F | binding | competition with immobilised ligand | 1 µM | 79% |
| O=C(NCCCN1CCOCC1)c1ccc(Nc2ncc(Cl)c(-c3ccc(Cl)s3)n2)cc1 | binding | competition with immobilised ligand | 1 µM | 49% |
| CN(c1nccc(-c2cnn3ncccc23)n1)C1CC1 | binding | – | 1 µM | 100% |
| O=C(NS(=O)(=O)c1ccc(NCC2CCOCC2)c([N+](=O)[O-])c1)c1ccc(N2CCN(Cc3ccc(C(F)(F)F)cc3-c3ccc(Cl)cc3)CC2)cc1Oc1cnc2[nH]ccc2c1 | cell-free assay | competition with immobilised ligand | 1 µM | 65% |
| N[C@@H]1CCN(c2nccc(-c3cnn4ncccc34)n2)C1 | binding | – | 1 µM | 91% |
| CCCCN(CCCC)C(=O)CN1C[C@H](c2cc(OC)c3c(c2)OCO3)[C@@H](C(=O)O)[C@@H]1CC(C)(C)CCC | cell-free assay | competition with immobilised ligand | 1 µM | 100% |
| CNC(=O)[C@@H]1CC[C@@H](n2c(-c3ccc4cnccc4c3)nc3ccc(C(=O)NCc4cccc(C(N)=O)c4)cc32)C1 | binding | competition with immobilised ligand | 1 µM | 100% |
| Cc1noc([C@H]2C[C@@H](c3ccc(C(F)(F)F)cc3)CN(C(=O)N3CCS(=O)(=O)C3)C2)n1 | cell-free assay | competition with immobilised ligand | 1 µM | 91% |
| C[C@H]1CCN(c2nccc(-c3cnn4ncccc34)n2)C1 | binding | competition with immobilised ligand | 1 µM | 82% |
| CNCc1ccccc1-c1csc([C@@H](C)Nc2nc(C)nc3cc(OC)c(OC)cc23)c1 | cell-free assay | competition with immobilised ligand | 1 µM | 93% |
| F[C@@H]1CCN(c2nccc(-c3cnn4ncccc34)n2)C1 | binding | – | 1 µM | 100% |
| c1cncc(-c2cccc(Nc3nccc(NC4CCCCC4)n3)c2)c1 | binding | competition with immobilised ligand | 10 µM | 96% |
| Cc1cnc(Nc2ccc(C(=O)N3CCC(N4CCCC4)CC3)cc2)nc1-c1cc2ccccc2s1 | binding | competition with immobilised ligand | 1 µM | 100% |
| CC(=O)N1CCC(c2ccc(C(=O)NC(=N)N)cc2C(F)(F)F)CC1 | cell-free assay | competition with immobilised ligand | 1 µM | 100% |
| COc1ccnn2ncc(-c3ccnc(N(C)C)n3)c12 | binding | – | 1 µM | 78% |
